The text below walks through data of ChEMBL document CHEMBL2434966, “Novel N-4-piperazinyl-ciprofloxacin-chalcone hybrids: synthesis, physicochemical properties, anticancer and topoisomerase I and II inhibitory activity” (Eur J Med Chem, 2013).

Molecules are shown by their SMILES. ≈ marks a conversion by molar mass, not a printed value. Calls of active or inactive are those of the source. The calls are words filed in the database; no cut-off is given here.

Data set [1] can be described thus: Aqueous solubility of the compound at pH 7.8 by UV spectroscopic analysis. Type of data set: physicochemical. The conditions noted are these: aqueous solution. The method, boiled down: (§1)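 Excess solid (10 mg) shaken in buffer at pH 6.9 or 7.8, 37 °C. The filtrate was diluted into the linear calibration range and dissolved drug measured by UV absorbance at λmax 272 nm. Values are the average of at least three agreeing independent measurements.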

Data set [2] in a line: Octanol-phosphate buffer partition coefficient, log P of the compound after 5 hrs by shake-flask method. Type of data set: physicochemical. The method, boiled down: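 Shake-flask method: 100 µL of 0.2 mg/mL stock diluted into 1.9 mL phosphate buffer pH 7.4 plus 2 mL mutually saturated n-octanol, protected from light. Vortexed 3 min, shaken 5 h at 25 °C. Both phases assayed by UV at 272 nm; log P = log([octanol]/[aqueous]), run in triplicate.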

A short description of data set [3]: Aqueous solubility of the compound at pH 6.9 by UV spectroscopic analysis. Type of data set: physicochemical. Conditions: aqueous solution. The method, boiled down: as §1
Data set [4] deals with T1, DNA topoisomerase 1 (Homo sapiens) (UniProt P11387).
T1 sequence (whole entry): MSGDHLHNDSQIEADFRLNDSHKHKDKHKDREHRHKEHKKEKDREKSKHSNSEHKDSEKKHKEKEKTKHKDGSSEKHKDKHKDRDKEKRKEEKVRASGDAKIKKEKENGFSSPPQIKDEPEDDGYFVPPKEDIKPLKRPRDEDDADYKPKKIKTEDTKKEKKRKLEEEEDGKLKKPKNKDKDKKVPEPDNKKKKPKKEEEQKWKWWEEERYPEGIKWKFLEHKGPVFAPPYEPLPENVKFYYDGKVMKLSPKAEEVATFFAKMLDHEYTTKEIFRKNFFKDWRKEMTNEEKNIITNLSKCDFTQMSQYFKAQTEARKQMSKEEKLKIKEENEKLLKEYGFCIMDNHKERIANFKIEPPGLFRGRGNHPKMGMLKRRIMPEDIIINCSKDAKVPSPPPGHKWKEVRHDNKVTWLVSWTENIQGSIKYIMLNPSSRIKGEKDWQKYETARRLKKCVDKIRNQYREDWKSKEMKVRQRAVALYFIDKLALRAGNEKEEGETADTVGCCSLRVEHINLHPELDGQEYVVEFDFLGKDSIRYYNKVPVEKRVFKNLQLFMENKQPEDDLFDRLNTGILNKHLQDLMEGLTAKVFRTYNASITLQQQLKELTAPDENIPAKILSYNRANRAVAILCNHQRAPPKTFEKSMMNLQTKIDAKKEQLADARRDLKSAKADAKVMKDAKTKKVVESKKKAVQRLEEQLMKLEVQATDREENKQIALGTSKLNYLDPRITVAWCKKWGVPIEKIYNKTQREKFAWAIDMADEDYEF
Briefly: Inhibition of human topoisomerase 1-mediated unwinding of pHOT1 plasmid DNA up to 1000 uM after 30 mins by agarose gel electrophoresis. The method, boiled down:
(§2)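 pHOT1 plasmid (100 ng) was first relaxed with excess human topo I (3 units) for 30 min at 37 °C in Tris-HCl pH 7.9. Variable compound amounts were then added for a further 30 min at 37 °C. Stopped with EDTA; 1% agarose/TAE gel at 15 V for 15 h, ethidium stain, supercoiled DNA quantified. m-AMSA was the positive control.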

The target of data set [5] is DNA topoisomerase 2-alpha (Homo sapiens) (UniProt P11388). Nature of the data set: Inhibition of human topoisomerase 2alpha-mediated relaxation of supercoiled pBR322 DNA at 20 uM after 30 mins by agarose gel electrophoresis relative to control. The method, boiled down:
(§3)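 Human topo IIα (1 unit) with 200 ng supercoiled pBR322 in Tris-HCl pH 7.9, 50 mM NaCl, 5 mM MgCl2, 1 mM EDTA, 1 mM ATP, BSA, 30 min at 30 °C. DMSO was matched in the enzyme-only control. Stopped with EDTA; 1% agarose/TAE gel, ethidium stain, supercoiled band quantified by UV imaging. Etoposide was the positive control.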

Data set [6] has the same target. Nature of the data set: Inhibition of human topoisomerase 2alpha-mediated relaxation of supercoiled pBR322 DNA at 100 uM after 30 mins by agarose gel electrophoresis relative to control. Summed up:
as §3

In data set [7] the target is T1, DNA topoisomerase 1 (Homo sapiens). Briefly: Inhibition of human recombinant topoisomerase 1-mediated relaxation of supercoiled pBR322 DNA at 20 uM after 30 mins by agarose gel electrophoresis relative to control. The method, boiled down:
(§4)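 Recombinant human topo I (0.4 units) with 100 ng supercoiled pBR322, 37 °C for 30 min in Tris-HCl pH 7.9, 150 mM NaCl, 0.1% BSA, 1 mM spermidine, 5% glycerol. Compounds came from 20 mM DMSO stocks, with matched DMSO in the enzyme-only control. Stopped with sarcosyl; 1% agarose/TAE gel, ethidium stain, UV densitometry. Camptothecin was the positive control.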

Data set [8] shares this target. Nature of the data set: Inhibition of human recombinant topoisomerase 1-mediated relaxation of supercoiled pBR322 DNA at 100 uM after 30 mins by agarose gel electrophoresis relative to control. The method, boiled down: as §4
Data set [9] has as its system HCT-116. Nature of the data set: Growth inhibition of human HCT116 cells at 10^-5 M after 48 hrs by sulforhodamine B assay. Type of data set: functional, cell-based. Summed up: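 NCI 60-cell-line primary screen. Single concentration of 10^-5 M, 48 h incubation. End point by sulforhodamine B protein staining read spectrophotometrically. Reported as percent growth of treated cells relative to untreated control cells.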

The subject of data set [10] is NCI-H522. Briefly: Growth inhibition of human NCI-H522 cells at 10^-5 M after 48 hrs by sulforhodamine B assay. Type of data set: functional, cell-based. The method, boiled down: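 NCI 60-cell-line primary one-dose screen. Cells were exposed to a single 10^-5 M concentration for 48 h. The end point was sulforhodamine B protein staining, read spectrophotometrically. Results are reported as percent growth of treated cells relative to untreated control cells.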

Data set [11] concerns the target T1, DNA topoisomerase 1 (Homo sapiens). Nature of the data set: Inhibition of human topoisomerase 1-mediated unwinding of pHOT1 plasmid DNA after 30 mins by agarose gel electrophoresis. Summed up: as §2

DNA topoisomerase 2-alpha (Homo sapiens), sequence (P11388 whole entry): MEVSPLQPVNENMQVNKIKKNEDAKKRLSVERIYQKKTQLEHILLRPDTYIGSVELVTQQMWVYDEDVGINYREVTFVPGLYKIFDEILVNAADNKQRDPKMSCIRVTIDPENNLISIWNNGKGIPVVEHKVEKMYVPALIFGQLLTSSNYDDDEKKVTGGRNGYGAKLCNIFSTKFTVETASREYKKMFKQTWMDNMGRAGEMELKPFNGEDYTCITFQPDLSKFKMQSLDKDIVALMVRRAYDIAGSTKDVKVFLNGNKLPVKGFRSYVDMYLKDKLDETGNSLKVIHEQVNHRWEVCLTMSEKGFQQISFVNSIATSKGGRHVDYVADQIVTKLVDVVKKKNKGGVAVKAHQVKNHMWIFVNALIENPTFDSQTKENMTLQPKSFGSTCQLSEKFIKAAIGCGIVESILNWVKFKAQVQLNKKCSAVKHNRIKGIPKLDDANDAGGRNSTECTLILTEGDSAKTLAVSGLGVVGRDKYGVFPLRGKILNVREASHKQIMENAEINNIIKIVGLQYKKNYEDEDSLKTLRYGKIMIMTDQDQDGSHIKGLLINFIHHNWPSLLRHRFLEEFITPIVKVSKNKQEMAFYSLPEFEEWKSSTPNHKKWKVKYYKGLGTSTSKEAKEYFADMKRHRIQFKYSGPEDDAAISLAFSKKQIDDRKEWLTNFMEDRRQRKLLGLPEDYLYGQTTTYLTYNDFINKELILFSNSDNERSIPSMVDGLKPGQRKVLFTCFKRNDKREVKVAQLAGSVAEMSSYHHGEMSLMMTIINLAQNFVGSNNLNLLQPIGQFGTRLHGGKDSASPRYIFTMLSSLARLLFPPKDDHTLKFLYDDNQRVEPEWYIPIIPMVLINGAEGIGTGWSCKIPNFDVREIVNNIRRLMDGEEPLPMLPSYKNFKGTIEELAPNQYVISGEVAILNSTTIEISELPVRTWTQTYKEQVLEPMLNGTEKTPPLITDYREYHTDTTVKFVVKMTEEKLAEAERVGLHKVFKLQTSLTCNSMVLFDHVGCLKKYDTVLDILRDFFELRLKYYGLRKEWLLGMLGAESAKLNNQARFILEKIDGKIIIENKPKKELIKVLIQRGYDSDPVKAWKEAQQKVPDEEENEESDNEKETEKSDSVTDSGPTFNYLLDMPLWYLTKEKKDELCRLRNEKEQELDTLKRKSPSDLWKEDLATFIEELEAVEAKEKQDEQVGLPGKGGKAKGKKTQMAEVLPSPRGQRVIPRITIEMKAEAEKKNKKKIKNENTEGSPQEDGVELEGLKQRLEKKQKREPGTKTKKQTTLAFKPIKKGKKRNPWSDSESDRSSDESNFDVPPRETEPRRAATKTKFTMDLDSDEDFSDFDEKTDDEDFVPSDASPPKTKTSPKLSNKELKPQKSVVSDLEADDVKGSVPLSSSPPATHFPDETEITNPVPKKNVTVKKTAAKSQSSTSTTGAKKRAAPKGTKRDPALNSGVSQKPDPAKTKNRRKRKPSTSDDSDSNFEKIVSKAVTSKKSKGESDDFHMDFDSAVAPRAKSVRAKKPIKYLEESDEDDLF

As to `O=C(CN1CCN(c2cc3c(cc2F)c(=O)c(C(=O)O)cn3C2CC2)CC1)Nc1ccc(C(=O)/C=C/c2ccc3c(c2)OCO3)cc1`, the solubility in [1] was 2.24 µg/mL (≈ 3.51 µM); in data set [3] it was 2.66 µg/mL (≈ 4.17 µM). This molecule also came in with a logP at 5 h in data set [2] of 0.562. Also, in [4], the inhibition result is “inactive”. For the same molecule, the inhibition is 43.8% in data set [5], 85.7% in [6], 25.9% in [7] and 91.3% in data set [8].

With `COc1ccc(/C=C/C(=O)c2ccc(NC(=O)CN3CCN(c4cc5c(cc4F)c(=O)c(C(=O)O)cn5C4CC4)CC3)cc2)cc1OC`, the solubility is 0.68 µg/mL (≈ 1.04 µM) in data set [1] and 0.75 µg/mL (≈ 1.15 µM) in data set [3]. In [2], the logP at 5 h was found to be 1.46. Also, the inhibition worked out at 9% in data set [6], 2.5% in data set [7] and 73.2% in data set [8].

Turning to `O=C(CN1CCN(c2cc3c(cc2F)c(=O)c(C(=O)O)cn3C2CC2)CC1)Nc1ccc(C(=O)/C=C/c2ccc(Cl)cc2)cc1`, the solubility is 2.23 µg/mL (≈ 3.54 µM) in [1] and 2.77 µg/mL (≈ 4.4 µM) in [3]. This molecule also registered a logP at 5 h in data set [2] of 0.47. Also, the results for the inhibition in [6], in data set [7] and in data set [8] were 27.7%, 0.4% and 67.5%, respectively. Further, the “growth inhibition (GI)” value in [9] and in [10] was “Active” each time.

In the case of `COc1cc(NS(C)(=O)=O)ccc1Nc1c2ccccc2nc2ccccc12`, the inhibition result in [11] was “Dose-dependent effect”.

As for `COc1ccc(/C=C/C(=O)c2ccc(NC(=O)CN3CCN(c4cc5c(cc4F)c(=O)c(C(=O)O)cn5C4CC4)CC3)cc2)cc1`, the results for the solubility in data set [1] and in data set [3] were 2.42 µg/mL (≈ 3.87 µM) and 2.98 µg/mL (≈ 4.77 µM), respectively. The molecule further came in with a logP at 5 h in [2] of 0.684. Further, the inhibition result in [4] is “inactive”. The inhibition in data set [5] worked out at 49.6%; in data set [6] it was 84.3%; in data set [7], 25.3%; in data set [8] it was 67.6%. Moreover, the “growth inhibition (GI)” value in data set [9] and in [10] was “Active” in each case.

As for `O=C(CN1CCN(c2cc3c(cc2F)c(=O)c(C(=O)O)cn3C2CC2)CC1)Nc1ccc(C(=O)/C=C/c2cccc([N+](=O)[O-])c2)cc1`, the solubility is 27.4 µg/mL (≈ 42.9 µM) in data set [1] and 30.7 µg/mL (≈ 47.9 µM) in data set [3]. The molecule further showed a logP at 5 h in [2] of -0.0812. The inhibition in data set [5] was 8.8%; in data set [6] it was 82.8%; in data set [7], 11.1%; in data set [8], 90.5%.

With `O=C(CN1CCN(c2cc3c(cc2F)c(=O)c(C(=O)O)cn3C2CC2)CC1)Nc1ccc(C(=O)/C=C/c2ccccc2Cl)cc1`, the figures for the solubility in data set [1] and in data set [3] were 2.12 µg/mL (≈ 3.37 µM) and 2.45 µg/mL (≈ 3.89 µM), respectively. This molecule also came in with a logP at 5 h in data set [2] of 1.29. Also, the inhibition in data set [5] was determined as 21.3%; in data set [6], 66.7%; in data set [7], 4.2%; in data set [8] it was 70.8%.

Regarding `O=C(CN1CCN(c2cc3c(cc2F)c(=O)c(C(=O)O)cn3C2CC2)CC1)Nc1ccc(C(=O)/C=C/c2cccc(Cl)c2)cc1`, the results for the solubility in data set [1] and in data set [3] were 29.7 µg/mL (≈ 47.3 µM) and 34.4 µg/mL (≈ 54.7 µM), respectively. For the same molecule, the logP at 5 h in data set [2] was determined as 0.302. The inhibition amounted to 24.6% in data set [5], 52.9% in data set [6], 3.1% in [7] and 68.8% in data set [8].

In the case of `Cc1ccc(/C=C/C(=O)c2ccc(NC(=O)CN3CCN(c4cc5c(cc4F)c(=O)c(C(=O)O)cn5C4CC4)CC3)cc2)c(C)c1`, the solubility was 2.07 µg/mL (≈ 3.32 µM) in [1] and 2.12 µg/mL (≈ 3.4 µM) in data set [3]. The molecule further displayed a logP at 5 h in data set [2] of 1.47. In addition, the inhibition in data set [5] stood at 29.4%; in [6], 78.9%; in [7] it was 11%; in data set [8], 85.1%.
